9 compounds from ChEMBL document CHEMBL2021818, “Novel desosamine-modified 14- and 15-membered macrolides without antibacterial activity” (2012) can be followed below.

Values after ≈ are worked out from the molar mass of the structure shown.

What all share (assay type): functional
One assay concerns Streptococcus pneumoniae. Briefly: Antibacterial activity against Streptococcus pneumoniae ATCC […] after 24 hrs at 37 degC by CLSI protocol based microdilution method. Summed up:
(§1)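 Macrolide-susceptible strains, broth microdilution MIC per CLSI. Media: Mueller–Hinton broth (MHB) for S. aureus and M. catarrhalis, MHB plus 5% horse serum for streptococci, Haemophilus test medium for H. influenzae. Compounds dissolved in DMF (5 mg/mL stock) and serially twofold diluted in medium over 64 to 0.125 µg/mL. MIC read after 24 h incubation at 37 °C.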
A general note: In broth dilution the organism is exposed to a series of concentrations in liquid medium.

In another assay the test system is Streptococcus pyogenes. The assay is described as follows: Antibacterial activity against Streptococcus pyogenes ATCC 700294 after 24 hrs at 37 degC by CLSI protocol based microdilution method. The following applies: ATCC 700294, 24 h. The procedure, abridged:
as §1

The next assay deals with Haemophilus influenzae. Briefly: Antibacterial activity against Haemophilus influenzae ATCC 49247 after 24 hrs at 37 degC by CLSI protocol based microdilution method. To be noted: ATCC 49247, 24 h. Summed up: as §1
Another assay has as its system Staphylococcus aureus. The assay is described as follows: Antibacterial activity against Staphylococcus aureus ATCC 13709 after 24 hrs at 37 degC by CLSI protocol based microdilution method. To be noted: ATCC 13709, 24 h. The procedure, abridged:
as §1

The test system of the next assay is Moraxella catarrhalis. The assay is described as follows: Antibacterial activity against Moraxella catarrhalis ATCC 23246 after 24 hrs at 37 degC by CLSI protocol based microdilution method. The following applies: ATCC 23246, 24 h. Summed up: as §1

As for `CC[C@H]1OC(=O)[C@H](C)[C@@H](O[C@H]2C[C@@](C)(OC)[C@@H](O)[C@H](C)O2)[C@H](C)[C@@H](O[C@@H]2O[C@H](C)C[C@H]3[C@H]2OC(=O)N3CC)[C@](C)(OC)C[C@@H](C)C(=O)[C@H](C)[C@@H](O)[C@]1(C)O`, the MIC in the assay on Streptococcus pneumoniae, against Streptococcus pyogenes, in the assay on Haemophilus influenzae, against Staphylococcus aureus and against Moraxella catarrhalis was greater than 64 µg/mL in each case.
Consider `CCCN1C(=O)O[C@H]2[C@H](O[C@@H]3[C@@H](C)[C@H](O[C@H]4C[C@@](C)(OC)[C@@H](O)[C@H](C)O4)[C@@H](C)C(=O)O[C@H](CC)[C@@](C)(O)[C@H](O)[C@@H](C)C(=O)[C@H](C)C[C@@]3(C)OC)O[C@H](C)C[C@@H]21`, for which the MIC with Streptococcus pneumoniae, with Streptococcus pyogenes, with Haemophilus influenzae, against Staphylococcus aureus and against Moraxella catarrhalis was greater than 64 µg/mL in each case.
On to `CC[C@H]1OC(=O)[C@H](C)[C@@H](O[C@H]2C[C@@](C)(OC)[C@@H](O)[C@H](C)O2)[C@H](C)[C@@H](O[C@@H]2O[C@H](C)C[C@H]3[C@H]2OC(=O)N3Cc2ccccc2)[C@](C)(OC)C[C@@H](C)C(=O)[C@H](C)[C@@H](O)[C@]1(C)O`, for which the MIC in the assay on Streptococcus pneumoniae, against Streptococcus pyogenes, in the assay on Haemophilus influenzae, against Staphylococcus aureus and in the assay with Moraxella catarrhalis was greater than 64 µg/mL throughout.
Regarding `CC[C@H]1OC(=O)[C@H](C)[C@@H](O[C@H]2C[C@@](C)(OC)[C@@H](O)[C@H](C)O2)[C@H](C)[C@@H](O[C@@H]2O[C@H](C)C[C@H]3[C@H]2OC(=O)N3CC)[C@](C)(O)C[C@@H](C)CN(C)[C@H](C)[C@@H](O)[C@]1(C)O`, the MIC in the assay on Streptococcus pneumoniae, in the assay with Streptococcus pyogenes, with Haemophilus influenzae, against Staphylococcus aureus and in the assay with Moraxella catarrhalis was greater than 64 µg/mL throughout.
Take `CCCN1C(=O)O[C@H]2[C@H](O[C@@H]3[C@@H](C)[C@H](O[C@H]4C[C@@](C)(OC)[C@@H](O)[C@H](C)O4)[C@@H](C)C(=O)O[C@H](CC)[C@@](C)(O)[C@H](O)[C@@H](C)N(C)C[C@H](C)C[C@@]3(C)O)O[C@H](C)C[C@@H]21`: the MIC in the assay with Streptococcus pneumoniae, in the assay with Streptococcus pyogenes, in the assay on Haemophilus influenzae, against Staphylococcus aureus and against Moraxella catarrhalis was greater than 64 µg/mL throughout.
For `CCCCCCN1C(=O)O[C@H]2[C@H](O[C@@H]3[C@@H](C)[C@H](O[C@H]4C[C@@](C)(OC)[C@@H](O)[C@H](C)O4)[C@@H](C)C(=O)O[C@H](CC)[C@@](C)(O)[C@H](O)[C@@H](C)N(C)C[C@H](C)C[C@@]3(C)O)O[C@H](C)C[C@@H]21`, the MIC in the assay with Streptococcus pneumoniae, in the assay on Streptococcus pyogenes, against Haemophilus influenzae, against Staphylococcus aureus and in the assay with Moraxella catarrhalis was greater than 64 µg/mL in each case.
In the case of `C=CCN1C(=O)O[C@H]2[C@H](O[C@@H]3[C@@H](C)[C@H](O[C@H]4C[C@@](C)(OC)[C@@H](O)[C@H](C)O4)[C@@H](C)C(=O)O[C@H](CC)[C@@](C)(O)[C@H](O)[C@@H](C)N(C)C[C@H](C)C[C@@]3(C)O)O[C@H](C)C[C@@H]21`, the MIC with Streptococcus pneumoniae, with Streptococcus pyogenes, in the assay on Haemophilus influenzae, with Staphylococcus aureus and against Moraxella catarrhalis was greater than 64 µg/mL throughout.
Regarding `CC[C@H]1OC(=O)[C@H](C)[C@@H](O[C@H]2C[C@@](C)(OC)[C@@H](O)[C@H](C)O2)[C@H](C)[C@@H](O[C@@H]2O[C@H](C)C[C@H](N(C)C)[C@H]2O)[C@](C)(O)C[C@@H](C)CN(C)[C@H](C)[C@@H](O)[C@]1(C)O` [AZITHROMYCIN], the MIC against Streptococcus pneumoniae was less than 0.125 µg/mL; against Streptococcus pyogenes it was less than 0.125 µg/mL; against Haemophilus influenzae it was 2 µg/mL (≈ 2.67 µM); against Staphylococcus aureus, 1 µg/mL (≈ 1.34 µM); in the assay on Moraxella catarrhalis, less than 0.125 µg/mL.
In the case of `CC[C@H]1OC(=O)[C@H](C)[C@@H](O[C@H]2C[C@@](C)(OC)[C@@H](O)[C@H](C)O2)[C@H](C)[C@@H](O[C@@H]2O[C@H](C)C[C@H](N(C)C)[C@H]2O)[C@](C)(OC)C[C@@H](C)C(=O)[C@H](C)[C@@H](O)[C@]1(C)O` [CLARITHROMYCIN], the MIC against Streptococcus pneumoniae is less than 0.125 µg/mL; in the assay on Streptococcus pyogenes it was less than 0.125 µg/mL; against Haemophilus influenzae, 8 µg/mL (≈ 10.7 µM); against Staphylococcus aureus, 0.25 µg/mL (≈ 0.334 µM); against Moraxella catarrhalis, less than 0.125 µg/mL.
